Measurements taken from ChEMBL document CHEMBL1177711, “Novel quinolizidinyl derivatives as antiarrhythmic agents: 2. Further investigation” (J Med Chem, 2010).
Active and inactive are the calls of the source.

Key:
[1] = Negative chronotropic activity against potassium-induced contraction in guinea pig left atrium assessed as decrease atrial rate; assay type: functional, tissue-based; conditions: Cavia porcellus, Cardiac atrium
[2] = Negative inotropic activity against potassium-induced contraction in guinea pig left atrium assessed as decrease in developed tension; assay type: functional, tissue-based; conditions: Cavia porcellus, Cardiac atrium
[3] = Antiarrhythmic activity in sinusoidal alternating current-induced guinea pig left atrium assessed as increase in current strength at which extra beats occur at 50 uM measured every 30 mins; assay type: functional, Cavia porcellus, Cardiac atrium
Summary of the method: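 Isolated guinea pig left atria, electrically driven at 1 Hz, were exposed to sinusoidal alternating current to induce arrhythmia. The read-out was the rise in the ac-arrhythmia threshold over concentrations up to 100 μM.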

Aorta [4] = test: Vasorelaxant activity in potassium depolarized guinea pig aortic strip assessed as inhibition of calcium-induced contraction at 100 uM; assay type: functional; conditions: Cavia porcellus
[5] = Negative inotropic activity against potassium-induced contraction in guinea pig left atrium assessed as decrease in developed tension at 10 uM relative to control; assay type: functional, Cavia porcellus, Cardiac atrium; parameters: scale not given: the % may be the effect or the level left
Cavia porcellus = organism: Cavia porcellus; test: Agonist activity at muscarinic M2 receptor in guinea pig left atrium assessed as negative ionotropic activity in presence of 1 uM atropine; assay type: functional, tissue-based; conditions: Cardiac atrium
Summary of the method: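 Isolated guinea-pig left atria electrically driven at 1 Hz; contractile force (inotropy) recorded. Potency values derived by probit analysis (Litchfield and Wilcoxon).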

[6] = Cardioprotective effect in Langendorff perfused guinea pig spontaneously beating […] assessed as atrioventicular conduction time at 0.01 uM (RVb = 50 to 55 +/- 1 to 4 ms); assay type: functional; conditions: Cavia porcellus
Summary of the method: (§1)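 Whole guinea pig hearts were Langendorff-perfused and their ECG recorded at graded concentrations. Intervals read were PR (atrioventricular conduction time), QT (ventricular action potential duration) and QRS (intraventricular conduction time).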

[7] = Cardioprotective effect in Langendorff perfused guinea pig spontaneously beating […] assessed as intraventicular conduction time at 1 uM (RVb = 19 to 24 +/- 1 to 2 ms); assay type: functional; conditions: Cavia porcellus; summary of the method: as §1
[8] = Cardioprotective effect in Langendorff perfused guinea pig spontaneously beating […] assessed as atrioventicular conduction time at 10 uM (RVb = 50 to 55 +/- 1 to 4 ms); assay type: functional; conditions: Cavia porcellus; summary of the method: as §1
[9] = Cardioprotective effect in Langendorff perfused guinea pig spontaneously beating […] assessed as intraventicular conduction time at 10 uM (RVb = 19 to 24 +/- 1 to 2 ms); assay type: functional; conditions: Cavia porcellus; summary of the method: as §1
[10] = Cardioprotective effect in Langendorff perfused guinea pig spontaneously beating […] assessed as intraventicular conduction time at 0.001 uM (RVb = 19 to 24 +/- 1 to 2 ms); assay type: functional; conditions: Cavia porcellus; summary of the method: as §1
[11] = Cardioprotective effect in Langendorff perfused guinea pig spontaneously beating […] assessed as intraventicular conduction time at 0.01 uM (RVb = 19 to 24 +/- 1 to 2 ms); assay type: functional; conditions: Cavia porcellus; summary of the method: as §1
[12] = Cardioprotective effect in Langendorff perfused guinea pig spontaneously beating […] assessed as atrioventicular conduction time at 1 uM (RVb = 50 to 55 +/- 1 to 4 ms); assay type: functional; conditions: Cavia porcellus; summary of the method: as §1
[13] = Cardioprotective effect in Langendorff perfused guinea pig spontaneously beating […] assessed as intraventicular conduction time at 0.1 uM (RVb = 19 to 24 +/- 1 to 2 ms); assay type: functional; conditions: Cavia porcellus; summary of the method: as §1
[14] = Cardioprotective effect in Langendorff perfused guinea pig spontaneously beating […] assessed as atrioventicular conduction time at 0.001 uM (RVb = 50 to 55 +/- 1 to 4 ms); assay type: functional; conditions: Cavia porcellus; summary of the method: as §1
[15] = Cardioprotective effect in Langendorff perfused guinea pig spontaneously beating […] assessed as atrioventicular conduction time at 0.1 uM (RVb = 50 to 55 +/- 1 to 4 ms); assay type: functional; conditions: Cavia porcellus; summary of the method: as §1
Aorta [16] = test: Vasorelaxant activity in potassium depolarized guinea pig aortic strip assessed as inhibition of calcium-induced contraction at 50 uM; assay type: functional; conditions: Cavia porcellus

**Q.** Which results are given for `COc1ccc2c(c1)nc(-c1ccccc1)c(=O)n2C[C@H]1CCCN2CCCC[C@@H]12`?
**A.** EC50 [1]: 15.3 µM; EC50 [2]: 0.031 µM; Activity [3]: 30%; inhibition at 100 µM (Aorta [4]): 11%; Activity [5]: 85%

**Q.** Which inhibition (Cavia porcellus) does the source give for `CN1[C@@H]2CC[C@H]1C[C@@H](OC(=O)C(CO)c1ccccc1)C2` (stereo partly drawn) here?
**A.** Its inhibition is “inactive”.

**Q.** Which results are given for `CCCCc1oc2ccccc2c1C(=O)c1cc(I)c(OCCN(CC)CC)c(I)c1`?
**A.** AV conduction time [6]: 55 ms; intraventricular conduction time [7]: 22 ms; AV conduction time [8]: 58 ms; intraventricular conduction time [9]: 24 ms; intraventricular conduction time [10]: 20 ms; intraventricular conduction time [11]: 20 ms; AV conduction time [12]: 56 ms; intraventricular conduction time [13]: 21 ms; AV conduction time [14]: 54 ms; AV conduction time [15]: 55 ms

**Q.** Which inhibition at 100 µM (Aorta [4]) does the source give for `CCN(CC)CCNC(=O)c1ccc(N)cc1` [PROCAINAMIDE] here?
**A.** Its inhibition at 100 µM is 2%.

**Q.** For `C=C[C@H]1CN2CC[C@H]1C[C@@H]2[C@@H](O)c1ccnc2ccc(OC)cc12` [QUINIDINE], which AV conduction time [6] is on record?
**A.** The AV conduction time was 54 ms.

**Q.** And the intraventricular conduction time [7]?
**A.** Its intraventricular conduction time is 35 ms.

**Q.** And the AV conduction time [8]?
**A.** The AV conduction time was 70 ms.

**Q.** What about the intraventricular conduction time [9] of the same molecule?
**A.** Its intraventricular conduction time is 39 ms.

**Q.** What about the intraventricular conduction time [10] of the same molecule?
**A.** Its intraventricular conduction time is 25 ms.

**Q.** What about the intraventricular conduction time [11] of the same molecule?
**A.** The intraventricular conduction time was 27 ms.

**Q.** And the AV conduction time [12]?
**A.** The AV conduction time was 60 ms.

**Q.** What about the intraventricular conduction time [13] of the same molecule?
**A.** Its intraventricular conduction time is 31 ms.

**Q.** What about the AV conduction time [14] of the same molecule?
**A.** The AV conduction time was 53 ms.

**Q.** And the inhibition at 50 µM (Aorta [16])?
**A.** Its inhibition at 50 µM is 30%.

**Q.** What about the AV conduction time [15] of the same molecule?
**A.** The AV conduction time was 57 ms.
